Results: publication PMC10165662 (Bioorganic & medicinal chemistry letters, 2023)
Entries after “also recorded” stand apart in the source; their conditions may differ. Peptide text beside a SMILES is read from it. * marks the point of attachment. AMC = Cc1cc(=O)oc2cc(N*)ccc12

Biological target: 20S proteasome (sCP), β5 subunit (Homo sapiens, UniProt P28074)
Assay type: biochemical
Settings: Figures 2C and 4B
Method in brief: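 Purified human constitutive 20S proteasome (5 nM) incubated with LLVY-conjugated test substrate (10 μM in aminocoumarin time course) up to 4 h at 37 °C. Free LLVY [M+H] EIC quantified by single-quadrupole LC-MS against a purified LLVY standard curve (20–1250 pmol; LOQ 20 pmol), giving % cleaved. Reference fluorogenic substrates included each replicate; triplicates; one-way ANOVA.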

Cc1cc(=O)oc2cc(NC(=O)[C@H](Cc3ccc(O)cc3)NC(=O)[C@@H](NC(=O)[C@H](CC(C)C)NC(=O)[C@@H](N)CC(C)C)C(C)C)ccc12 [LLVY-AMC] (H-LLVY-{AMC})
Rate of hydrolysis by the sCP in time-dependent MS analysis (in words): hydrolyzed by the sCP faster than TAS-1; also recorded: faster rate than the molecule with 6-aminocoumarin
